Assays:
Format in all cases: cell-based
[1] = biological target: T1, Large neutral amino acids transporter small subunit 1 (Homo sapiens, UniProt Q01650); assay: Trans-stimulation of human LAT1 expressed in TREx HEK293 cells assessed as induction of [3H]-gabapentin efflux at 200 uM after 3 mins by scintillation counting analysis relative to L-phenylalanine
Procedure, shortened: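 [³H]-gabapentin-preloaded HEK-hLAT1 cells (inducible) were treated with compound at 200 μM. Efflux rate was taken at 3 min and expressed as % of the rate induced by L-phenylalanine, averaged over seven experiments. At least triplicate, 24-well poly-D plates.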

[2] = biological target: T1, Large neutral amino acids transporter small subunit 1; assay: Cis-inhibition of human LAT1 expressed in TREx HEK293 cells at 200 uM assessed as inhibition of [3H]-gabapentin uptake preincubated for 3 mins at 37 degC followed by washing with choline buffer and measured after 3 hrs by scintillation counting analysis relative to BCH
[3] = biological target: T1, Large neutral amino acids transporter small subunit 1; assay: Cis-inhibition of human LAT1 expressed in TREx HEK293 cells assessed as inhibition of [3H]-gabapentin uptake preincubated for 3 mins at 37 degC followed by washing with choline buffer and measured after 3 hrs by scintillation counting analysis
Procedure, shortened: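 Inducible hLAT1 HEK cells in 24-well poly-D plates, pH 7.4. Cells were exposed to [³H]-gabapentin (6 nM) plus test compound at 0.1–500 μM. […] Run at least in triplicate.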

[4] = biological target: T1, Large neutral amino acids transporter small subunit 1; assay: Trans-stimulation of human LAT1 expressed in TREx HEK293 cells assessed as induction of [3H]-gabapentin efflux at 200 uM after 3 mins by scintillation counting analysis
Procedure, shortened: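 HEK cells with inducible hLAT1 were preloaded with [³H]-gabapentin, then exposed to test compound at 200 μM. Efflux rate (fmol/min) was calculated 3 min after compound addition. Data from at least triplicate wells in 24-well poly-D plates.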

T1 sequence (Q01650 whole entry): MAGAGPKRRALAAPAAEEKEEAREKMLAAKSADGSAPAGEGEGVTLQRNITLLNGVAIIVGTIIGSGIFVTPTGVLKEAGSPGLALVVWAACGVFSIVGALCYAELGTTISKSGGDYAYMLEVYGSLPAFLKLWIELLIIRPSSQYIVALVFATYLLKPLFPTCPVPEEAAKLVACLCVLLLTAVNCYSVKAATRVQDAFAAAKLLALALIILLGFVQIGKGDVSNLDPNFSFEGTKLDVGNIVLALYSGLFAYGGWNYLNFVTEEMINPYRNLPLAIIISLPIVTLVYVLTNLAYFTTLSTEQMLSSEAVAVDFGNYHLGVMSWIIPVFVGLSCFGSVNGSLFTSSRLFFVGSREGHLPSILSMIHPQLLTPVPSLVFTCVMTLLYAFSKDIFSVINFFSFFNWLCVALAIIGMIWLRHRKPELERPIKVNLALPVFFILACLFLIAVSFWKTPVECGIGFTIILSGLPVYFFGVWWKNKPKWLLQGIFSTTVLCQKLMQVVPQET

Activity [1] [%]	inhibition [2] [%]	IC50 [3] [µM]	Activity [4] [fmol/min]	Compound
43				N[C@@H](Cc1cn(Cc2ccccc2)nn1)C(=O)O
63	20	> 1000		Cn1cc(C[C@H](N)C(=O)O)nn1
		110		N[C@@H](Cc1c[nH]cn1)C(=O)O [HISTIDINE]
82	58	160		N[C@@H](Cn1ccnn1)C(=O)O

More lines, now with the values behind:

Compound	Activity [1] [%]	inhibition [2] [%]	IC50 [3] [µM]	Activity [4] [fmol/min]
N[C@@H](Cn1cc(CO)nn1)C(=O)O	57	14	> 1000	
N[C@@H](Cc1ccccc1)C(=O)O				2.7
N[C@@H](Cn1cc(-c2ccccc2)nn1)C(=O)O	37	13	> 1000	
Cc1cn(C[C@H](N)C(=O)O)nn1	70	38	440	
N[C@@H](Cn1nnc2ccccc21)C(=O)O	100	59	340	
N[C@@H](Cn1cc(Cc2ccccc2)nn1)C(=O)O	49	-6		
